Activity calls are given as the source filed them.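 How the source made its calls: active means fitted curve climbs past 10% caspase activation, relative to the positive control, at or below the top valid tested dose; inactive means the rest, including activity in the opposite direction.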

Test system in the first assay: not listed separately
The assay can be described thus: caspase activation in wild-type mouse fibroblasts, dose response, counter-screen for A1 inhibitor project, cell-based, wild-type MEF, luminescence, dry powder, set 4 (AID 504353). To be noted: wild-type MEF caspase-3/7 activation, CaspaseGlo luminescence, 3 h; at 35 µM (top of the series). Put shortly: (§1)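 Timing: 3 h compound exposure at 37 °C, 5% CO2 / Test system: wild-type MEFs, not A1-dependent / Input: 2500 cells/well / Detection: CaspaseGlo luminescence after 1 h reagent incubation, room temperature / Read-out: caspase activation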
(The purpose of a counterscreen is to sort out artefacts and off-target activity.)
Turning to `C/C(=N\Nc1nc(N2CCCCC2)nc(N2CCCCC2)n1)c1ccc(F)cc1`, the caspase activation was 0.729% (inactive).

As for `Cc1ccc(Sc2c(Sc3ccc(C)cc3)c3ccccc3n(C)c2=O)cc1`, the caspase activation was -0.533% (inactive).

For the compound `COc1ccc(CCNc2nc(N3CCOCC3)nc(N3CCOCC3)n2)cc1OC`, the caspase activation is 0.427% (inactive).

Turning to `CCn1c(=O)c([N+](=O)[O-])c(Sc2ccc(C)cc2)c2ccccc21`, the caspase activation is 0.55% (inactive).

Turning to `O=c1[nH]c2ccccc2c(Cl)c1[N+](=O)[O-]`, the caspase activation is -2.56% (inactive).

Take `O=C(COc1ccc(Cl)cc1Cl)NNc1nc(N2CCOCC2)nc(N2CCOCC2)n1`: the caspase activation is 2.07% (inactive).

In the case of `COCCn1c(=O)c(Sc2ccc(C)cc2)c(Sc2ccc(C)cc2)c2ccccc21`, the caspase activation is 0.618% (inactive).

For the next assay, the system named is wild-type MEF caspase-3/7 activation, CaspaseGlo luminescence, 3 h. Described as above.
Conditions: not given
In a few lines: as §1
On to `Cn1c(=O)c([N+](=O)[O-])c(Cl)c2ccccc21`, for which the AC10 is 2.9 µM.

Turning to `COCCn1c(=O)c([N+](=O)[O-])c(Sc2ccc(C)cc2)c2ccccc21`, the AC10 is 22 µM.

As for `O=c1c([N+](=O)[O-])c(Cl)c2ccccc2n1Cc1ccccc1`, the AC10 was 3.93 µM.

On to `Cc1ccc(Sc2c([N+](=O)[O-])c(=O)n(Cc3ccccc3)c3ccccc23)cc1`, for which the AC10 was 21.7 µM.

With `Cn1c(=O)c([N+](=O)[O-])c(-n2cnc3ccccc32)c2ccccc21`, the AC10 was 26.1 µM.

The record behind these values is PubChem BioAssay AID504353 (Broad Institute, 2011).
